From ChEMBL document CHEMBL1157746, “Function-oriented synthesis of simplified caprazamycins: discovery of oxazolidine-containing uridine derivatives as antibacterial agents against drug-resistant bacteria” (J Med Chem, 2010)
≈ marks a conversion by molar mass, not a printed value.

Tests used:
[1] = target: T1, Phospho-N-acetylmuramoyl-pentapeptide-transferase (Bacillus subtilis (strain 168), UniProt Q03521); assay: Inhibition of Bacillus subtilis MraY after 30 mins using UDP-MurNAc-pentapeptide as substrate
T1 sequence (Q03521 whole entry): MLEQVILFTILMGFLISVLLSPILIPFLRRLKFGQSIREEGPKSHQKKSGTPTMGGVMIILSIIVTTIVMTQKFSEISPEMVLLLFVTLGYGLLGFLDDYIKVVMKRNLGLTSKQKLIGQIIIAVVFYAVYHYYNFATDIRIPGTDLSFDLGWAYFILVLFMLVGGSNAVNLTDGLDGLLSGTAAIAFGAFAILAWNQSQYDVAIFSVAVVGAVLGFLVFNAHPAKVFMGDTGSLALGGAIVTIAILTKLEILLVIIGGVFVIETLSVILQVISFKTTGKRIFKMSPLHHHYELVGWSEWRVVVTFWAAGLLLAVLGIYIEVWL

Staphylococcus aureus [2] = assay: Antibacterial activity against methicillin-sensitive Staphylococcus aureus ATCC 29213 after 20 hrs by two fold microdilution broth method; type: functional; conditions: ATCC 29213, 20 h
In short: (§1)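 NCCLS-recommended broth microdilution in cation-adjusted Mueller-Hinton broth; serial 2-fold compound dilutions; each well inoculated with 5×10⁴ CFU in 0.1 mL; incubated 35 °C for 20 h, then MIC (μg/mL) scored.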

Staphylococcus aureus [3] = assay: Antibacterial activity against methicillin-resistant Staphylococcus aureus SR-3637 clinical isolate after 20 hrs by two fold microdilution broth method; type: functional; conditions: SR3637, 20 h
In short: (§2)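 NCCLS broth microdilution in cation-adjusted Mueller-Hinton broth. Serial 2-fold compound dilutions, inoculum 5×10⁴ CFU per well in 0.1 mL. Plates incubated at 35 °C for 20 h, then MIC (μg/mL) scored. Strains are clinical isolates from Japanese hospitals: MRSA SR3637, VanA E. faecalis SR7914, VanA E. faecium SR7917.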

Enterococcus faecalis [4] = assay: Antibacterial activity against Enterococcus faecalis ATCC 29212 after 20 hrs by two fold microdilution broth method; type: functional; conditions: ATCC 29212, 20 h; in short: as §1
Enterococcus faecalis [5] = assay: Antibacterial activity against vancomycin-resistant Enterococcus faecalis SR-7914 clinical isolate after 20 hrs by two fold microdilution broth method; type: functional; conditions: SR7914, 20 h; in short: as §2
Enterococcus faecium [6] = assay: Antibacterial activity against Enterococcus faecium ATCC 19434 after 20 hrs by two fold microdilution broth method; type: functional; conditions: ATCC 19434, 20 h; in short: as §1
Enterococcus faecium [7] = assay: Antibacterial activity against vancomycin-resistant Enterococcus faecium SR-7917 clinical isolate after 20 hrs by two fold microdilution broth method; type: functional; conditions: SR7917, 20 h; in short: as §2

Compound	IC50 [1] [µM]	MIC (Staphylococcus aureus [2]) [µg/mL]	MIC (Staphylococcus aureus [3]) [µg/mL]	MIC (Enterococcus faecalis [4]) [µg/mL]	MIC (Enterococcus faecalis [5]) [µg/mL]	MIC (Enterococcus faecium [6]) [µg/mL]	MIC (Enterococcus faecium [7]) [µg/mL]
CCCCCCCCCCCC(=O)N[C@H](C(=O)O)[C@H](O[C@@H]1O[C@H](CN)[C@@H](O)[C@H]1O)[C@H]1O[C@@H](n2ccc(=O)[nH]c2=O)[C@H](O)[C@@H]1O.O=C(O)C(F)(F)F	63	> 64	> 64	> 64	> 64	> 64	> 64
CCCCCCCCCCCCCCCCNC(=O)[C@@H]1[C@@H]([C@H]2O[C@@H](n3ccc(=O)[nH]c3=O)[C@H](O)[C@@H]2O)O[C@H](CN)N1C(C)=O.Cl		16	32	32	16	16	16
CCCCCCCCCCCCCCCC(=O)N1[C@H](C(=O)O)[C@@H]([C@H]2O[C@@H](n3ccc(=O)[nH]c3=O)[C@H](O)[C@@H]2O)O[C@@H]1CCCN	360	> 64	> 64	> 64	> 64	> 64	> 64
CCCCCCCCCCCCCCCCNC(=O)[C@@H]1[C@@H]([C@H]2O[C@@H](n3ccc(=O)[nH]c3=O)[C@H](O)[C@@H]2O)O[C@H](CCCN)N1C(C)=O.Cl		16	32	16	16	16	16
CCCCCCCCc1ccc(NC(=O)N[C@H](C(=O)O)[C@H](O[C@@H]2O[C@H](CN)[C@@H](O)[C@H]2O)[C@@H]2O[C@@H](n3ccc(=O)[nH]c3=O)[C@H](O)[C@@H]2O)cc1.O=C(O)C(F)(F)F	75	> 64	> 64	64	64	> 64	> 64
CCCCCCCCc1ccc(NC(=O)[C@@H](N)[C@H](O[C@@H]2O[C@H](CN)[C@@H](O)[C@H]2O)[C@H]2O[C@@H](n3ccc(=O)[nH]c3=O)[C@H](O)[C@@H]2O)cc1.O=C(O)C(F)(F)F	46	64	64	16	64	32	32
CCCCCCCCc1ccc(C(=O)N[C@H](C(=O)O)[C@H](O[C@@H]2O[C@H](CN)[C@@H](O)[C@H]2O)[C@H]2O[C@@H](n3ccc(=O)[nH]c3=O)[C@H](O)[C@@H]2O)cc1.O=C(O)C(F)(F)F	256	> 64	> 64	64	> 64	> 64	> 64
CCCCCCCCCCCCCCCCNC(=O)[C@@H]1[C@@H]([C@H]2O[C@@H](n3ccc(=O)[nH]c3=O)[C@H](O)[C@@H]2O)O[C@H](CCN)N1C(C)=O.Cl		16	16	16	16	16	16
CCCCCCCCCCCCCCCC(=O)N1[C@H](C(=O)OC)[C@@H]([C@H]2O[C@@H](n3ccc(=O)[nH]c3=O)[C@H](O)[C@@H]2O)O[C@@H]1CN.Cl	980	> 64	13	32	64	32	16
CN[C@H](CC(C)C)C(=O)N[C@H]1C(=O)N[C@@H](CC(N)=O)C(=O)N[C@H]2C(=O)N[C@H]3C(=O)N[C@H](C(=O)N[C@H](C(=O)O)c4cc(O)cc(O)c4-c4cc3ccc4O)[C@H](O)c3ccc(c(Cl)c3)Oc3cc2cc(c3O[C@@H]2O[C@H](CO)[C@@H](O)[C@H](O)[C@H]2O[C@H]2C[C@](C)(N)[C@H](O)[C@H](C)O2)Oc2ccc(cc2Cl)[C@H]1O [VANCOMYCIN]				1 (≈ 0.69 µM)	> 64	> 64	> 64
CCCCCCCCCCCCCCCC(=O)N1[C@H](C(=O)OC)[C@@H]([C@H]2O[C@@H](n3ccc(=O)[nH]c3=O)[C@H](O)[C@@H]2O)O[C@@H]1CCCN=[N+]=[N-]		> 64	> 64	32 (≈ 48.1 µM)	> 64	> 64	64 (≈ 96.3 µM)
CCCCCCCCCCCCCCCC(=O)N1[C@H](C(=O)O)[C@@H]([C@H]2O[C@@H](n3ccc(=O)[nH]c3=O)[C@H](O)[C@@H]2O)O[C@@H]1CCN	451	> 64	> 64	> 64	> 64	> 64	> 64
CCCCCCCCCCCCCCCC(=O)N1[C@H](C(=O)OC)[C@@H]([C@H]2O[C@@H](n3ccc(=O)[nH]c3=O)[C@H](O)[C@@H]2O)O[C@@H]1CCN=[N+]=[N-]		> 64	> 64	16 (≈ 24.6 µM)	> 64	64 (≈ 98.3 µM)	64 (≈ 98.3 µM)
CCCCCCCCCCCCNC(=O)[C@@H](N)[C@H](O[C@@H]1O[C@H](CN)[C@@H](O)[C@H]1O)[C@H]1O[C@@H](n2ccc(=O)[nH]c2=O)[C@H](O)[C@@H]1O.O=C(O)C(F)(F)F	18	64	64	16	32	16	16
CCCCCCCCCCCCCCCC(=O)O[C@H]1CN[C@@H]([C@H](O[C@@H]2O[C@H](CN)[C@@H](O)[C@H]2O)[C@H]2O[C@@H](n3ccc(=O)[nH]c3=O)[C@H](O)[C@@H]2O)C(=O)N(C)[C@@H]1C(=O)O [DESMETHYLPALMITOYLCAPRAZOL]		0.5 (≈ 0.625 µM)	0.5 (≈ 0.625 µM)	0.5 (≈ 0.625 µM)	2 (≈ 2.5 µM)	1 (≈ 1.25 µM)	1 (≈ 1.25 µM)
CCCCCCCCCCCCCCCC(=O)N1[C@H](C(=O)O)[C@@H]([C@H]2O[C@@H](n3ccc(=O)[nH]c3=O)[C@H](O)[C@@H]2O)O[C@@H]1CN	740	> 64	> 64	> 64	> 64	> 64	> 64
CCCCCCCCCCCCCCCC(=O)N1[C@H](C(=O)OC)[C@@H]([C@H]2O[C@@H](n3ccc(=O)[nH]c3=O)[C@H](O)[C@@H]2O)O[C@@H]1CCN.Cl	920	8	8	8	16	4	8
CCCCCCCCCCCCCCCC(=O)N1[C@H](C(=O)OC(C)(C)C)[C@@H]([C@H]2O[C@@H](n3ccc(=O)[nH]c3=O)[C@H](O)[C@@H]2O)O[C@@H]1CCN		8 (≈ 12 µM)	16 (≈ 24 µM)	2 (≈ 3 µM)	2 (≈ 3 µM)	2 (≈ 3 µM)	8 (≈ 12 µM)
CCCCCCCCCCCCNC(=O)N[C@H](C(=O)O)[C@H](O[C@@H]1O[C@H](CN)[C@@H](O)[C@H]1O)[C@H]1O[C@@H](n2ccc(=O)[nH]c2=O)[C@H](O)[C@@H]1O.O=C(O)C(F)(F)F	36	> 64	> 64	64	64	> 64	> 64
CCCCCCCCCCCCCCCC(=O)N1[C@H](C(=O)OC)[C@@H]([C@H]2O[C@@H](n3ccc(=O)[nH]c3=O)[C@H](O)[C@@H]2O)O[C@@H]1CCCN.Cl	1200	8	8	8	16	8	4
CCCCCCCCCCCCCCCC(=O)N1[C@H](C(=O)OC(C)(C)C)[C@@H]([C@H]2O[C@@H](n3ccc(=O)[nH]c3=O)[C@H](O)[C@@H]2O)O[C@@H]1CN		8 (≈ 12.3 µM)	16 (≈ 24.5 µM)	4 (≈ 6.13 µM)	2 (≈ 3.06 µM)	4 (≈ 6.13 µM)	4 (≈ 6.13 µM)
